CendR NRP1 mod = alters CendR peptide binding to human NRP-1 | O14786 | FAM-RPARPAR peptide binding to NRP-1, fluorescence polarization | inhibition, % at 25 µM | 0.85% of 360,000 active;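 active = inhibition or corrected inhibition above about 18%, plus a signal ratio from 0.5 to 1.5, limit read from the data, passing the limit was not always enough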
SENP8 block-1 = inhibitors of human SENP8 protease. recombinant SENP8, Nedd8 substrate fluorescence. inhibition, % at 20 µM. 0.64% of 360,000 active; in the data active = inhibition mostly above about 40%, no sharp cut-off; inactive = mostly below about 27%
SENP7 inh = blocks the human protease SENP7 | recombinant SENP7, Z-RLRGG-aminoluciferin luminescence, 40 min | Q9BQF6 | 1.5% of 330,000 active | inhibition, % at 5 µM;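 active = inhibition above about 50% at the single test dose, limit read from the data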
SENP1 inh = SENP1 (human) catalytic domain inhibition; 0.21% of 360,000 active; Q9P0U3; recombinant SENP1 catalytic domain, CyPet-SUMO1-YPet FRET cleavage; inhibition, % at 10 µM;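 active = inhibition at least 30% at 10 µM, raw YFP signal under a set limit, fluorescence ratio 0.5 to 1.5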
Target sequence (Q9P0U3 419-644 limits assumed): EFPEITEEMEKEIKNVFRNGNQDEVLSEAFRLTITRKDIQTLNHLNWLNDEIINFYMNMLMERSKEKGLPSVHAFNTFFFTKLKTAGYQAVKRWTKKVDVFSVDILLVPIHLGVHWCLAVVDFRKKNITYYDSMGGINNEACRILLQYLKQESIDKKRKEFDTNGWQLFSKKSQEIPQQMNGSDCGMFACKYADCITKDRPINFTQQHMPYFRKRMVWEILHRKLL
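Material – human SENP1 catalytic domain · Input – SENP1 enzyme, 20 pM final · Compound dosing – single concentration of 10 µM compound, 0.5% DMSO final · Timing – enzyme reaction for 50 min at room temperature, dark · Measured by – FRET fluorescence in CFP and YFP emission channels · Control set – no-enzyme wells low, DMSO-plus-enzyme wells high control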
SENP8 block-2 = inhibitors of human SENP8 protease; Q96LD8; purified SENP8, Z-RLRGG-aminoluciferin cleavage, luminescence; inhibition, % at 10 µM; 1.2% of 330,000 active; AID 2540; in the data active = inhibition above about 50%
SENP6 inh = inhibitors of human SENP6 protease | Q9GZR1 | 1.8% of 330,000 active | inhibition, % at 10 µM | Recombinant SENP6 catalytic domain, aminoluciferin luminescence;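 active = inhibition above about 50% at the single tested dose, limit read from the data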
SENP8 confirm = confirmation of human SENP8 protease inhibitors | shares compounds with SENP7 inh | inhibition, % at 12.5 µM | Recombinant SENP8, Z-RLRGG-aminoluciferin luminescence, 60 min | 40% of 6,200 active;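 active = mean inhibition across replicates above about 50%, limit read from the data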
SENP6 conf = confirmation of human SENP6 protease inhibitors. recombinant SENP6, Z-RLRGG-aminoluciferin luminescence. shares compounds with SENP7 inh. inhibition, % at 12.5 µM. 58% of 6,200 active
SENP7 confirm = confirmation of human SENP7 protease inhibitors; shares compounds with SENP7 inh; recombinant SENP7, Z-RLRGG-aminoluciferin luminescence, 40 min; inhibition, % at 12.5 µM; 69% of 6,200 active; AID 488917
Casp3 SENP sel = caspase-3 inhibition (SENP selectivity assay) | shares compounds with SENP7 inh | purified caspase-3, Z-DEVD-aminoluciferin luminescence, 60 min | inhibition, % at 12.5 µM | 60% of 6,200 active | AID 488918;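 active = mean inhibition above about 50%, limit read from the data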
Target sequence (P42574 28-227 limits assumed): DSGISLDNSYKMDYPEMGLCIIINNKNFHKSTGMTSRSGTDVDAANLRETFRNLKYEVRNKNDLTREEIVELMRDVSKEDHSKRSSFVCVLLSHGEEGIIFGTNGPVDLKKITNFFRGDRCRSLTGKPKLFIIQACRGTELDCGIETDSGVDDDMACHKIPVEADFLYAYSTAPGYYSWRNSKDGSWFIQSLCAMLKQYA
SENP luc ctr = interferes with luciferase luminescence in SENP counter-screen; shares compounds with SENP7 inh; 39% of 6,200 active; inhibition, % at 12.5 µM; Pre-incubated SENP8/Z-RLRGG-aminoluciferin, luciferase luminescence interference;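 active = mean inhibition above about 50% when retested at one dose, limit read from the data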
Hits are given with their value; n = inactive; x = no result given. Hits are enriched below; roughly 3.3% of the tested compounds scored in any of these assays.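 Rule for the calls, unless noted: active = mean inhibition above about 50% in the one-dose retest (limit read from the data); inactive = the rest.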

SMILES	CendR NRP1 mod	SENP8 block-1	SENP7 inh	SENP1 inh	SENP8 block-2	SENP6 inh	SENP8 confirm	SENP6 conf	SENP7 confirm	Casp3 SENP sel	SENP luc ctr
Nc1nc2c(-c3ccc(Br)cc3)nnn2c2ccccc12	n	n	70	n	n	n	n	n	n	n	n
CC(C)(C)NC(=O)C1(C)CCC(=O)N1CCCn1ccnc1 (configuration not stated)	n	n	x	n	x	x	x	x	x	x	x
O=S(=O)(c1cccs1)N1CCN(S(=O)(=O)c2cccs2)CC1	n	n	n	n	n	n	x	x	x	x	x
COCCCN(Cc1cc(OC)c(OC)c(OC)c1)C(=S)Nc1cccc(Cl)c1	n	n	x	n	x	x	x	x	x	x	x
CC(C)C[C@H]1CNC(=O)C(=O)N1CC1CCN(CC2CCC(C(C)(C)C)CC2)CC1 (some centres not stated)	n	n	x	n	x	x	x	x	x	x	x
O=C1CCN(CCc2ccccc2)CCN1[C@H](CSc1ccc(Br)cc1)c1ccccc1	n	n	n	n	n	n	x	x	x	x	x
COc1ccc2sc(NC(=O)c3ccco3)nc2c1	n	n	n	n	87.2	89.8	86.7	90.4	97.4	90.9	85.9
CC(C)c1ccc2oc(-c3ccc(N)cc3)nc2c1	n	n	93	n	86	94	94	95	100	69	94
Cc1oc2ccc(OCc3ccc(Br)cc3)cc2c1C(=O)O	n	n	n	n	n	68	n	80	63	56	n
C[C@@H]1CCCCO[C@@H](CN(C)C(=O)CCCN(C)C)[C@@H](C)CN([C@H](C)CO)C(=O)c2cc(N(C)C)ccc2O1	n	n	x	n	x	x	x	x	x	x	x
CC(C)(C)c1ccc(-c2nc3cc(N)ccc3o2)cc1	n	n	78	n	74	83	n	84	95	n	77
COc1cc(/C=N/NC(=O)c2cccs2)ccc1O	n	n	n	n	n	n	x	x	x	x	x
Cc1c(N=C2C=C(Br)C(=O)C(Br)=C2)c(=O)n(-c2ccccc2)n1C	n	n	n	n	n	n	x	x	x	x	x
C1CCN(CCC2CCCCN2)CC1 (configuration not stated)	n	n	x	n	x	x	x	x	x	x	x
CCOC(=O)CCS(=O)(=O)c1ccc(-c2ccc(S(=O)(=O)CCC(=O)OCC)cc2)cc1	n	n	58.2	n	n	n	n	n	n	n	n
C=C(C)CN(CC)c1nc(N)c2c(N)nc3c(c2c1C#N)CC(=O)N3C12CC3CC(CC(C3)C1)C2	n	n	n	n	86	85	n	n	n	n	n
Cc1cc(C(=O)COC(=O)C2=NNC(=O)CC2)c(C)n1-c1ccccc1	n	n	n	n	n	n	x	x	x	x	x
Cc1csc(NC(=O)c2cc3c(s2)CCCC3)n1	n	n	93	n	89	95	95	96	101	88	86
CC(=O)Oc1ccc(-c2nc(-c3cccnc3)no2)cc1	n	n	99.5	n	97.5	96.4	97.2	99.2	102.6	98.3	n
CC1(C(=O)NCc2ccccc2)CSCC(=O)N1Cc1ccco1 (configuration not stated)	n	n	x	n	x	x	x	x	x	x	x
CCCCNC(=O)O[C@@H]1C[C@H]2CCC(=O)N3CC[C@@H](C1)[C@@H]23	n	n	n	n	n	n	x	x	x	x	x
Cc1ccc(C)c(N2CCN(C(C(=O)NC3CCCC3)C(C)C)CC2)c1 (configuration not stated)	n	n	x	n	x	x	x	x	x	x	x
O=C(Nc1nc2ccccc2[nH]1)c1ccc(F)cc1	n	n	92.6	n	78.7	94.4	77.9	83.6	98.5	93.8	51.6
O=C(Nc1ccccc1)Nc1ccccc1Br	n	n	81	n	73	59	n	82	96	78	n
COc1cccc(-c2nnn(CC(=O)N(C3CCCCC3)C3CCS(=O)(=O)C3)n2)c1 (configuration not stated)	n	n	x	n	x	x	x	x	x	x	x
SMILES	CendR NRP1 mod	SENP8 block-1	SENP7 inh	SENP1 inh	SENP8 block-2	SENP6 inh	SENP8 confirm	SENP6 conf	SENP7 confirm	Casp3 SENP sel	SENP luc ctr
COc1ccc(C(=O)Nc2nc3ccccc3[nH]2)cc1OC	n	n	n	n	n	n	x	x	x	x	x
O=[N+]([O-])c1cccc(NC(=S)N2CCc3ccccc3C2)c1	n	n	n	n	n	n	x	x	x	x	x
CCN1CCc2c(sc(N)c2C#N)C1	n	n	n	n	n	n	x	x	x	x	x
CCOC(=O)Nc1cccc(C(=O)O)c1	n	n	55	n	n	61	52	54	86	n	71
COc1ccc(C)cc1S(=O)(=O)N1CCCC(C(=O)NCc2ccccn2)C1 (configuration not stated)	n	n	n	n	n	n	x	x	x	x	x
COc1cc(NC(=O)C2CC(c3ccccc3O)=NO2)cc(OC)c1OC (configuration not stated)	n	n	x	n	x	x	x	x	x	x	x
CCc1nnc(NC(=O)CC(=O)Nc2ccccc2C(=O)O)s1	n	n	55	n	n	78	68	63	89	88	71
COc1ccc(-c2ccc(C)cc2)cc1[C@H]1[C@@H]2C=CCC[C@@]2(C)C(=O)N1Cc1ccccc1	n	n	n	n	n	n	x	x	x	x	x
Cc1ccc(-c2nc3cc(C)ccc3o2)cc1	n	n	90	n	89	90	58	77	94	78	n
COc1ccc(NC(=O)n2ncc3cc(Cl)ccc32)cc1OC	n	n	n	n	n	60.3	n	59.2	n	n	n
c1ccc(-c2csc(NC3CCCCC3)n2)cc1	n	n	n	n	n	66.0	83.0	82.5	95.2	62.4	67.1
CCOC(=O)c1sc(=NC(=O)c2ccc(C)c(C)c2)n(C)c1C	n	n	n	n	n	n	x	x	x	x	x
Cn1nnnc1Sc1ncnc2scc(-c3cc4ccccc4o3)c12	n	n	n	n	n	n	x	x	x	x	x
O=C(Nc1nc(-c2ccc3c(c2)OCCO3)cs1)c1ccco1	n	n	89	n	83	86	86	86	97	75	90
COc1cccc2sc(Nc3nnc(-c4ccc(F)cc4)o3)nc12	n	n	n	n	n	75	n	n	86	66	n
O=C1N=c2ccccc2=C1c1sc(NS(=O)(=O)Cc2ccccc2)nc1O	n	n	69.1	n	n	87.9	77.9	72.9	92.4	n	n
Cc1nc2c3cnn(-c4ccc(C)c(C)c4)c3ncn2n1	n	n	n	n	n	58.0	n	n	68.0	78.8	n

Compound activity (PubChem)
